Measurements of several laboratories.
Compare with care: the assays were run in different laboratories.
Target: Mitogen-activated protein kinase kinase kinase 11 (MAP3K11, Homo sapiens, UniProt Q16584)

For `CCC(=O)N[C@@H]1CC[C@H](C(=O)N(C)c2ccc(-c3nc4ccccc4o3)cc2)C1`, the remaining binding was 100% (cell-free assay, competition with immobilised ligand; 1 µM).
With `c1cc(CN2CCOCC2)cc(Nc2nccc(NCCc3cnc[nH]3)n2)c1` the remaining activity was 82% (enzyme activity, inhibitor, radiometric; 1 µM).
With `O=C(Nc1cnn(-c2csc(C(=O)NC3COC3)c2)c1)Nc1c(F)cccc1Cl` the remaining activity was 84.7% (enzyme activity, inhibitor; 5 µM).
For `O=C1Nc2ccc(Cl)cc2C1=Cc1cc(Cl)c(O)c(Cl)c1`, the remaining signal was 60.4% (cell-free assay; 0.5 µM).
For `O=C(NCCCNc1nc(Nc2cccc(NC(=O)N3CCCC3)c2)ncc1C1CC1)C1CCC1`, the remaining activity was 27% (enzyme activity, inhibitor, radiometric; 1 µM).
For `CN1CC(Oc2cnc(C#N)cc2-c2ccn3nc(NC(=O)C4CC4)cc3c2)C1`, the inhibition was 5% (enzyme activity, inhibitor; 1 µM).
For `Cc1nn(CC(F)(F)F)cc1Nc1ncc(Br)c(NCCc2cnc[nH]2)n1`, the remaining activity was 60% (enzyme activity, inhibitor, radiometric; 1 µM).
For `Cc1ccc(C(=O)NCc2ccsc2)cc1C#Cc1cn(C(C)C)c2ncnc(N)c12`, the activity vs control was 8% (enzyme activity, inhibitor; 1 µM).
The remaining signal of `COc1ccc(COc2ccc(Cc3cnc(N)nc3N)cc2OC)cc1` is reported as 101% (cell-free assay; 0.5 µM).
`Cc1nn(CC(F)(F)F)cc1Nc1ncc(C2CC2)c(NCCCNC(=O)C2CCC2)n1` gave a remaining activity of 94% (enzyme activity, inhibitor, radiometric; 1 µM).
For `Cn1nc(C(=O)NCc2ccc(C(=O)O)cc2)cc1-c1ccc2[nH]ccc2c1`, the remaining binding was 87% (cell-free assay, competition with immobilised ligand; 0.1 µM).
The activity vs control of `COc1cc(/C=C/C(=O)CC(=O)/C=C/c2ccc(O)c(OC)c2)ccc1O` is reported as 14% (enzyme activity, inhibitor; 1 µM).
`CC(C)(O)c1cncc(-c2nc3ccc(F)cc3n2C2CC2)c1` gave a remaining binding of 100% (cell-free assay, competition with immobilised ligand; 1 µM).
With `Cc1nn(CC(F)(F)F)cc1Nc1nccc(NCCc2cnc[nH]2)n1` the remaining activity was 94% (enzyme activity, inhibitor, radiometric; 1 µM).
The remaining binding of `N#Cc1ccc(Nc2ccc3[nH]c(=O)[nH]c3c2)c(Cl)c1` is reported as 100% (cell-free assay, competition with immobilised ligand; 1 µM).
With `CNC(=O)c1cc(Oc2ccc(NC(=O)Nc3ccc(Cl)c(C(F)(F)F)c3)cc2)ccn1` the remaining signal was 98.3% (cell-free assay; 0.5 µM).
`Cc1c(C(=O)O)cc(-c2ccc(C3CCNCC3)cc2)c2ccc(-c3ccc(C(F)(F)F)cc3)cc12` has a remaining binding of 100% (binding, competition with immobilised ligand; 1 µM).
With `N#CCCc1ccc2c(c1)-c1[nH]c3ccc([N+](=O)[O-])cc3c1CC(=O)N2` the remaining signal was 18.4% (cell-free assay; 0.5 µM).
